Source: ChEMBL document CHEMBL1149792, “Synthesis and adenosine receptor binding studies of some novel triazolothienopyrimidines” (Eur J Med Chem, 2008)

Tests used:
[1] = biological target: T1, Adenosine receptor A1 (Rattus norvegicus) (UniProt P25099); experiment: Inhibition of rat adenosine A1 receptor at 1 uM
T1 sequence (whole entry): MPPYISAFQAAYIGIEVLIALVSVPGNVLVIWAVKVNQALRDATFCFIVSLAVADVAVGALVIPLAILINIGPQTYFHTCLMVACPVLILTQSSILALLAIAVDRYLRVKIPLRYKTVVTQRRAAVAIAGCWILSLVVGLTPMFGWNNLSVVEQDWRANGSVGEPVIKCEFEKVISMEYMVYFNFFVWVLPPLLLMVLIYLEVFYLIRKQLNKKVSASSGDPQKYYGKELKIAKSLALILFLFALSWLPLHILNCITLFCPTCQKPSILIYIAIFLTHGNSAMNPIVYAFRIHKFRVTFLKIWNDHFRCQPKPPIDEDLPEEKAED
Method in brief: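 Single-concentration screen measured as percent inhibition of [3H]CCPA (0.5 nM) binding to rat cortical membranes, run at room temperature for 90 min with 2.5% DMSO final. Nonspecific binding was defined with 2-chloroadenosine. Separation was by GF/B filtration, with scintillation counting of bound radioactivity.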

Adenosine receptor A1 = biological target: T2, Adenosine receptor A1 (Rattus norvegicus, UniProt P25099); experiment: Displacement of [3H]CCPA from rat adenosine A1 receptor
T2 sequence (P25099 whole entry): T1 sequence (whole entry)
Method in brief: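 Rat brain cortical membranes (from frozen rat brains) were incubated with [3H]CCPA at 0.5 nM at room temperature for 90 min. Compounds were added from DMSO stocks, giving 2.5% DMSO final. 2-Chloroadenosine defined nonspecific binding. Bound radioactivity was separated by GF/B filtration and counted by scintillation. Compounds giving over 20% inhibition in the single-concentration screen were tested at six concentrations to derive Ki.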

Row | Compound | inhibition [1] | Ki (Adenosine receptor A1)
1 | Cc1sc2nc(-c3ccccc3)n3c(=S)[nH]nc3c2c1C | 0% | –
2 | S=c1[nH]nc2c3c4c(sc3nc(-c3ccccc3)n12)CCCC4 | 0% | –
3 | O=C(c1ccccc1)c1nc2sc3c(c2c2n[nH]c(=S)n12)CCCC3 | 0% | –
4 | CCc1nc2sc3c(c2c2n[nH]c(=S)n12)CCCC3 | 56% | 1170 nM
5 | CCCc1nc2sc3c(c2c2n[nH]c(=S)n12)CCCC3 | 0% | –
6 | S=c1[nH]nc2c3c4c(sc3nc(-c3ccncc3)n12)CCCC4 | 0% | –
7 | Cc1nc2sc3c(c2c2n[nH]c(=S)n12)CCCC3 | 26% | 4400 nM
8 | Cc1sc2nc(C(=O)c3ccccc3)n3c(=S)[nH]nc3c2c1C | 0% | –

More lines, now with the values ahead:

Row | inhibition [1] | Ki (Adenosine receptor A1) | Compound
9 | 13% | – | CCCc1nc2sc(C)c(C)c2c2n[nH]c(=S)n12
10 | 4% | – | Cc1sc2nc(C)n3c(=S)[nH]nc3c2c1C
11 | 21% | 2100 nM | CCc1nc2sc(C)c(C)c2c2n[nH]c(=S)n12
